How the values were obtained:
[1] = test system: Human immunodeficiency virus 1; test: Antiviral activity against HIV1 NL4-3 harboring L10F/L24I/M46I/L63P/A71V/G73S/V82T amino acid substitution in protease encoding region infected in human MT4 cells assessed as inhibition of p24 Gag protein production selected at 5 uM of indinavir by ELISA; format: functional, organism-based; details: Human immunodeficiency virus 1, NL4-3, MT4
Method in brief: (§1)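 HIV-1NL4-3 (500 TCID50s) was passaged in MT-4 cells, starting at 0.01–0.03 µM PI and raising the drug generally two- to threefold as virus propagated. Cell-free passage used day-7 supernatants. Variants were then tested in MT-4 cells (10^5/ml) with 100 TCID50s, with or without drug, at 37°C. Day-7 p24 Gag was read by chemiluminescent immunoassay; EC50 vs drug-free control; triplicate.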

[2] = test system: Human immunodeficiency virus 1; test: Ratio of EC50 for HIV1 NL4-3 harboring L10F/L24I/M46I/L63P/A71V/G73S/V82T amino acid substitution in protease encoding region to EC50 for HIV1 NL4-3; format: functional
Method in brief: (§2)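 MT-4 cells (10^5/ml) infected with 100 TCID50s of PI-selected HIV-1NL4-3 variants or the parental strain, with or without serial drug concentrations, at 37°C. Day 7 supernatant p24 Gag measured by chemiluminescent enzyme immunoassay. […] Triplicate. Ratio is variant EC50 over wild-type EC50.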

[3] = test system: Human immunodeficiency virus 1; test: Antiviral activity against HIV1 NL4-3 harboring L10F/V32I/M46I/I54M//A71V/I84V amino acid substitution in protease encoding region infected in human MT4 cells assessed as inhibition of p24 Gag protein production selected at 5 uM of amprenavir by ELISA; format: functional, organism-based; details: Human immunodeficiency virus 1, NL4-3, MT4
Method in brief: (§3)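 Cell-free passage used day-7 supernatants. Variants were then tested in MT-4 cells (10^5/ml) with 100 TCID50s, with or without drug, at 37°C. Day-7 p24 Gag was read by chemiluminescent immunoassay; EC50 vs drug-free control; triplicate.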

[4] = test system: Human immunodeficiency virus 1; test: Ratio of EC50 for HIV1 NL4-3 harboring L10F/L33F/M46I/I47V/Q58E/V82I/I84V/I85V amino acid substitution in protease encoding region to EC50 for HIV1 NL4-3; format: functional; method in brief: as §2
[5] = test system: Human immunodeficiency virus 1; test: Antiviral activity against HIV1 NL4-3 harboring L10F/M46I/I54V/V82A amino acid substitution in protease encoding region infected in human MT4 cells assessed as inhibition of p24 Gag protein production selected at 1 uM of Lopinavir by ELISA; format: functional, organism-based; details: Human immunodeficiency virus 1, NL4-3, MT4; method in brief: as §3
[6] = test system: Human immunodeficiency virus 1; test: Antiviral activity against HIV1 NL4-3 harboring L23I/K43I/M46I/I50L/G51A/A71V amino acid substitution in protease encoding region infected in human MT4 cells assessed as inhibition of p24 Gag protein production selected at 1 uM of atazanavir by ELISA; format: functional, organism-based; details: Human immunodeficiency virus 1, NL4-3, MT4; method in brief: as §1
[7] = test system: Human immunodeficiency virus 1; test: Ratio of EC50 for HIV1 NL4-3 harboring M46I/V82F/I84V amino acid substitution in protease encoding region to EC50 for HIV1 NL4-3; format: functional; method in brief: as §2
[8] = test system: Human immunodeficiency virus 1; test: Ratio of EC50 for HIV1 NL4-3 harboring L10F/V32I/M46I/I54M//A71V/I84V amino acid substitution in protease encoding region to EC50 for HIV1 NL4-3; format: functional; method in brief: as §2
[9] = test system: Human immunodeficiency virus 1; test: Antiviral activity against HIV1 NL4-3 harboring L10I/G48V/I54V/L90M amino acid substitution in protease encoding region infected in human MT4 cells assessed as inhibition of p24 Gag protein production selected at 5 uM of saquinavir by ELISA; format: functional, organism-based; details: Human immunodeficiency virus 1, NL4-3, MT4; method in brief: as §1
[10] = test system: Human immunodeficiency virus 1; test: Antiviral activity against HIV1 NL4-3 harboring M46I/V82F/I84V amino acid substitution in protease encoding region infected in human MT4 cells assessed as inhibition of p24 Gag protein production selected at 5 uM of ritonavir by ELISA; format: functional, organism-based; details: Human immunodeficiency virus 1, NL4-3, MT4; method in brief: as §1
[11] = test system: Human immunodeficiency virus 1; test: Ratio of EC50 for HIV1 NL4-3 harboring L10F/D30N/K45I/A71V/T74S amino acid substitution in protease encoding region to EC50 for HIV1 NL4-3; format: functional
[12] = test system: Human immunodeficiency virus 1; test: Antiviral activity against HIV1 NL4-3 harboring L10F/L33F/M46I/I47V/Q58E/V82I/I84V/I85V amino acid substitution in protease encoding region infected in human MT4 cells assessed as inhibition of p24 Gag protein production selected at 5 uM of GRL-02031 by ELISA; format: functional, organism-based; details: Human immunodeficiency virus 1, NL4-3, MT4; method in brief: as §3
[13] = test system: Human immunodeficiency virus 1; test: Antiviral activity against HIV1 NL4-3 harboring L10F/D30N/K45I/A71V/T74S amino acid substitution in protease encoding region infected in human MT4 cells assessed as inhibition of p24 Gag protein production selected at 5 uM of nelfinavir by ELISA; format: functional, organism-based; details: Human immunodeficiency virus 1, NL4-3, MT4; method in brief: as §1
[14] = test system: Human immunodeficiency virus 1; test: Antiviral activity against HIV1 NL4-3 infected in human MT4 cells assessed as inhibition of p24 gag protein production by ELISA; format: functional, organism-based; details: Human immunodeficiency virus 1, NL4-3, MT4
Method in brief: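 MT-4 cells (10^5/ml) were infected with 100 TCID50s of HIV-1 and cultured at 37°C with or without various drug concentrations. On day 7, supernatant p24 Gag was measured by automated chemiluminescent enzyme immunoassay. […] Assays were run in triplicate.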

[15] = test system: Human immunodeficiency virus 1; test: Ratio of EC50 for HIV1 NL4-3 harboring L23I/K43I/M46I/I50L/G51A/A71V amino acid substitution in protease encoding region to EC50 for HIV1 NL4-3; format: functional; method in brief: as §2
[16] = test system: Human immunodeficiency virus 1; test: Ratio of EC50 for HIV1 NL4-3 harboring L10F/M46I/I54V/V82A amino acid substitution in protease encoding region to EC50 for HIV1 NL4-3; format: functional; method in brief: as §2
[17] = test system: Human immunodeficiency virus 1; test: Ratio of EC50 for HIV1 NL4-3 harboring L10I/G48V/I54V/L90M amino acid substitution in protease encoding region to EC50 for HIV1 NL4-3; format: functional; method in brief: as §2

## COC(=O)N[C@H](C(=O)N[C@@H](Cc1ccccc1)[C@@H](O)CN(Cc1ccc(-c2ccccn2)cc1)NC(=O)[C@@H](NC(=O)OC)C(C)(C)C)C(C)(C)C [ATAZANAVIR]
[1]
  EC50: 63 nM
[2]
  Ratio EC50: 15
[3]
  EC50: 3.2 nM
[4]
  Ratio EC50: 8
[5]
  EC50: 41 nM
[6]
  EC50: 310 nM
[7]
  Ratio EC50: 5
[8]
  Ratio EC50: 1
[9]
  EC50: 320 nM
[10]
  EC50: 21 nM
[11]
  Ratio EC50: 6
[12]
  EC50: 36 nM
[13]
  EC50: 24 nM
[14]
  EC50: 4.3 nM
[15]
  Ratio EC50: 72
[16]
  Ratio EC50: 10
[17]
  Ratio EC50: 74

Reference: ChEMBL document CHEMBL1649117, “GRL-02031, a novel nonpeptidic protease inhibitor (PI) containing a stereochemically defined fused cyclopentanyltetrahydrofuran potent against multi-PI-resistant human immunodeficiency virus type 1 in vitro” (Antimicrob Agents Chemother, 2009)
